Results pooled from the literature.
Lines come from different studies, so protocols differ.
Organism: Mycolicibacterium smegmatis
Read-out: microbial growth

C[C@H]1c2cccc(O)c2C(=O)C2=C(O)[C@]3(O)C(=O)C(C(N)=O)=C(O)[C@@H](N(C)C)[C@@H]3[C@@H](O)[C@@H]21  MIC (resazurin; MC^2155; 24 h): 0.11 µg/mL
Cc1ccc(-c2c[nH]c(N)n2)cc1  MIC (ATCC700084 MC^2155; 48 h): 100 µM
Cc1ccc(Nc2nc(-c3cc(C(=O)Nc4ccsc4)no3)cs2)cc1  MIC (MC2155): > 64 µg/mL
CCCCCC[C@H](CN1CCC(COc2cccc(C(=NOC)c3ccc(Cl)cc3)c2)CC1)OC(N)=O  MIC (agar dilution): 6.5 µg/mL
Cc1ccc(Nc2nc(-c3cc(C(=O)Nc4ccccn4)no3)cs2)cc1  MIC (MC2155): > 64 µg/mL
NNC(=O)c1ccncc1  MIC (broth dilution; ATCC700084 MC^2155): 32 µg/mL
CO[C@H]1/C=C/O[C@@]2(C)Oc3c(C)c(O)c4c(O)c(c(/C=N/N5CCN(C)CC5)c(O)c4c3C2=O)NC(=O)/C(C)=C\C=C\[C@H](C)[C@H](O)[C@@H](C)[C@@H](O)[C@@H](C)[C@H](OC(C)=O)[C@@H]1C  MIC (resazurin; MC^2155; 24 h): 0.8 µg/mL
CCN[C@@H]1C[C@H](N)[C@@H](O[C@H]2OC(CN)=CC[C@H]2N)[C@H](O)[C@H]1O[C@H]1OC[C@](C)(O)[C@H](NC)[C@H]1O  MIC (broth dilution; 72 h): 2 µg/mL
CO[C@@H]1[C@@H](OC(N)=O)[C@@H](O)[C@H](Oc2ccc3c(O)c(NC(=O)c4ccc(O)c(CC=C(C)C)c4)c(=O)oc3c2C)OC1(C)C  MIC (resazurin; MC^2155; 24 h): 8 µg/mL
CCCOc1ccc(-c2c[nH]c(N)n2)cc1  MIC (ATCC700084 MC^2155; 48 h): 100 µM
C[C@@H](O)[C@H]1C(=O)N2C(C(=O)O)=C(SCCN=CN)C[C@H]12  MIC (resazurin; MC^2155; 24 h): 2.3 µg/mL
CCCCCOc1ccc(-c2c[nH]c(N)n2)cc1  MIC (ATCC700084 MC^2155; 48 h): 150 µM
C/C(=N\NC(=N)N)c1ccc(-c2ccc(/C(C)=N/Nc3ccccc3Cl)cc2)cc1.Cl  MIC (MC2155): 213 µg/mL
NC[C@@H]1O[C@H](O[C@H]2[C@@H](O)[C@H](O[C@@H]3[C@@H](O)[C@H](N)C[C@H](N)[C@H]3O[C@H]3O[C@H](CO)[C@@H](O)[C@H](O)[C@H]3N)O[C@@H]2CO)[C@H](N)[C@@H](O)[C@@H]1O  MIC (broth dilution; 72 h): 1 µg/mL
Cc1ccc(Nc2nc(-c3cc(C(=O)Nc4cccc(C)n4)no3)cs2)cc1  MIC (MC2155): > 64 µg/mL
CC[C@H]1OC(=O)[C@H](C)[C@@H](O[C@H]2C[C@@](C)(OC)[C@@H](O)[C@H](C)O2)[C@H](C)[C@@H](O[C@@H]2O[C@H](C)C[C@H](N(C)C)[C@H]2O)[C@](C)(OC)C[C@@H](C)C(=O)[C@H](C)[C@@H](O)[C@]1(C)O  MIC (resazurin; MC^2155; 24 h): 0.36 µg/mL
CCCCc1ccc(-c2c[nH]c(N)n2)cc1  MIC (ATCC700084 MC^2155; 48 h): 150 µM
